From ChEMBL document CHEMBL2046296, “Synthesis and antidepressant activity of arylalkanol-piperidine derivatives as triple reuptake inhibitors” (Eur J Med Chem, 2012)

Experiments:
[1] = target: T1, Sodium-dependent noradrenaline transporter (Homo sapiens, UniProt P23975); test: Inhibition of [3H]noradrenaline uptake at human NET expressed in HEK293 cells at 10 uM after 10 mins by scintillation counting
[2] = target: T2, Sodium-dependent serotonin transporter (Homo sapiens, UniProt P31645); test: Inhibition of [3H]serotonin uptake at human SERT expressed in HEK293 cells at 10 uM after 10 min by scintillation counting
Target sequence in this assay (P31645 whole entry, looked up): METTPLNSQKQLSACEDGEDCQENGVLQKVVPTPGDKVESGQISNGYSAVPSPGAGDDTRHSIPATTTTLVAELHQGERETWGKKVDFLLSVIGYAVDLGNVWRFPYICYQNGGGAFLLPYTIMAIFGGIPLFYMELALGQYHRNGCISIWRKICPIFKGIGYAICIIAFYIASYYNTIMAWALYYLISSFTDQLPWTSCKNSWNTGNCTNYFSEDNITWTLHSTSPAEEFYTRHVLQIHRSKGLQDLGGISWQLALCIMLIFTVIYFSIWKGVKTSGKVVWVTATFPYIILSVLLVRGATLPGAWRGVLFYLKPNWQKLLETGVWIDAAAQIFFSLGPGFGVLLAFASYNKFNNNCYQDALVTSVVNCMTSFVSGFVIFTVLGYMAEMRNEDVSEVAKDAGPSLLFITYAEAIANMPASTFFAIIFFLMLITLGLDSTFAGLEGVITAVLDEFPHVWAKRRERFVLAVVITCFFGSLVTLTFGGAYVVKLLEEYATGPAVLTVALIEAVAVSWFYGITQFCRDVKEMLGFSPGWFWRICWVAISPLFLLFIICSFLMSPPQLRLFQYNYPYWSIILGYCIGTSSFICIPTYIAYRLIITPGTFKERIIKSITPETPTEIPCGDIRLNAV

[3] = target: Sodium-dependent dopamine transporter (Homo sapiens, UniProt Q01959); test: Inhibition of [3H]dopamine uptake at human DAT expressed in HEK293 cells at 10 uM after 10 mins by scintillation counting
Sodium-dependent dopamine transporter, sequence (Q01959 whole entry): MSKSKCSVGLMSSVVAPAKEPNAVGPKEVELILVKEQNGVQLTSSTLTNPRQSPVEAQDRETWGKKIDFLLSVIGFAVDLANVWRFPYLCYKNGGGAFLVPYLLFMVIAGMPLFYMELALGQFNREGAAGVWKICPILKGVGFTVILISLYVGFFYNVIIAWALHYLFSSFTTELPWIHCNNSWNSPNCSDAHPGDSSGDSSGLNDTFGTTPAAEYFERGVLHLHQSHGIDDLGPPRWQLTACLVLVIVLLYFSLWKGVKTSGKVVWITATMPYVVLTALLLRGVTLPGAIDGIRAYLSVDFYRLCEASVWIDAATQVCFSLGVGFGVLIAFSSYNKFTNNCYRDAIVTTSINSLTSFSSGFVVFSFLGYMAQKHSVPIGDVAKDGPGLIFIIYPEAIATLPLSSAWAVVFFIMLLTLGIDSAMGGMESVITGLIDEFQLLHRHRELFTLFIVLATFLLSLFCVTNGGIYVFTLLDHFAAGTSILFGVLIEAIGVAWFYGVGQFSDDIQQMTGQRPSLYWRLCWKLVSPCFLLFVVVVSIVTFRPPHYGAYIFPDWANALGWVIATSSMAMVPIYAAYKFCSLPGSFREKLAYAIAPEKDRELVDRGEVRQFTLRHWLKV

[4] = target: T2, Sodium-dependent serotonin transporter; test: Inhibition of [3H]serotonin uptake at human SERT expressed in HEK293 cells after 10 min by scintillation counting
Target sequence in this assay (P31645 whole entry): as the sequence (P31645 whole entry, looked up) above

[5] = target: T1, Sodium-dependent noradrenaline transporter; test: Inhibition of [3H]noradrenaline uptake at human NET expressed in HEK293 cells after 10 mins by scintillation counting
[6] = tested on: Mus musculus; test: Antidepressant activity in mouse assessed as decrease in immobility at 50 mg/kg, po administered 30 mins prior to testing by tail suspension test relative to vehicle control; format: functional; set-up: scale not given: the % may be the effect or the level left
Procedure, shortened: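 Oral doses of 10–50 mg/kg (three doses) were given once, 30 min before testing. Mice were hung by adhesive tape 1 cm from the tail tip, 75 cm above the tabletop. Immobility was recorded for 5 min, scored blind, 10–12 mice per group, against vehicle controls. One-way ANOVA with Scheffe post hoc test; p<0.05 significant.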

[7] = tested on: Mus musculus; test: Toxicity in mouse assessed as increase in locomotor activity at 50 mg/kg, po up to 5 mins relative to vehicle treated control; format: organism-based; set-up: dose 50 mg/kg, route oral; conditions: in vivo
Procedure, shortened: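 Mice were dosed orally at 50 mg/kg and 30 min later placed singly in new 35×35×35 cm plastic cages under dim light with sound attenuation. Activity was logged by a monitoring apparatus at intervals up to 30 min, and the 5 min point was analysed. Mean ± SEM; one-way ANOVA, Scheffe post hoc, versus control.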

T1 sequence (P23975 whole entry): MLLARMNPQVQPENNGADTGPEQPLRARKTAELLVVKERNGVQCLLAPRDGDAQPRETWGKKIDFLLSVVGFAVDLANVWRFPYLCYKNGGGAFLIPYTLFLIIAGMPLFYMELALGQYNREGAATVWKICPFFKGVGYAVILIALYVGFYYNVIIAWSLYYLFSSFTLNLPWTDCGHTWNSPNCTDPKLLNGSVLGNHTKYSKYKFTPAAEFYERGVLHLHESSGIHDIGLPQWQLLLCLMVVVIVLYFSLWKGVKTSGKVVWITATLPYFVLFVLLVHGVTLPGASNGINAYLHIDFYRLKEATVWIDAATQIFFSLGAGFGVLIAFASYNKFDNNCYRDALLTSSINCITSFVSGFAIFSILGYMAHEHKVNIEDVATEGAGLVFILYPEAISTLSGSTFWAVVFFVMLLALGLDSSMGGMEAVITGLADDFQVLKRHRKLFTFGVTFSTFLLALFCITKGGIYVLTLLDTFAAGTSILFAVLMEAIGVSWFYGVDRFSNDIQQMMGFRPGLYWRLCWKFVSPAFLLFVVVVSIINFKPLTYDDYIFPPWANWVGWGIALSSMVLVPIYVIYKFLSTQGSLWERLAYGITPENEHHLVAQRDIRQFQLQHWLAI

inhibition [1] | inhibition [2] | inhibition [3] | IC50 [4] | IC50 [5] | Compound | Activity [6] | Activity [7]
50% | 56% | 61% |  |  | OC(CCN1CC=C(Cc2ccccc2)CC1)c1ccc(Cl)cc1 (racemic) |  | 
78% | 55% | 75% |  |  | C[C@H]([C@@H](O)c1csc2ccccc12)N1CC=C(Cc2ccccc2)CC1 (racemic) |  | 
55% |  | 22% | 0.357 µM |  | COc1ccc2cc([C@H](O)[C@H](C)N3CCC(O)(Cc4ccccc4)CC3)ccc2c1Cl (racemic) |  | 
55% | 80% | 68% |  |  | COc1ccc([C@H](O)[C@H](C)N2CC=C(Cc3ccccc3)CC2)cc1 (racemic) |  | 
63% | 74% | 61% |  |  | COc1ccc(C(O)CCN2CC=C(Cc3ccccc3)CC2)cc1OC (racemic) |  | 
78% | 66% | 66% |  |  | OC(CCN1CC=C(Cc2ccccc2)CC1)c1ccc(F)cc1F (racemic) |  | 
36% | 38% | 56% |  |  | C[C@H]([C@@H](O)c1ccc(Cl)c(Cl)c1)N1CC=C(Cc2ccccc2)CC1 (racemic) |  | 
62% | 59% | 70% |  |  | COc1ccc([C@H](O)[C@@H](C)N2CC=C(Cc3ccccc3)CC2)cc1 (racemic) |  | 
34% | 33% | 77% |  |  | C[C@@H]([C@@H](O)c1csc2ccccc12)N1CC=C(Cc2ccccc2)CC1 (racemic) |  | 
 |  | 73% | 0.427 µM | 0.8 µM | COc1ccc2cc(C(O)CCN3CCC(O)(Cc4ccccc4)CC3)ccc2c1Cl (racemic) |  | 
 |  | 64% | 0.367 µM | 0.531 µM | C[C@@H]([C@@H](O)c1ccc(Cl)c(Cl)c1)N1CC=C(Cc2ccccc2)CC1 (racemic) |  | 
61% | 27% | 64% |  |  | OC(CCN1CCC(O)(Cc2ccccc2)CC1)c1csc2ccccc12 (racemic) |  | 
74% | 65% | 55% |  |  | O=[N+]([O-])c1ccc(C(O)CCN2CC=C(Cc3ccccc3)CC2)cc1 (racemic) |  | 
 |  |  |  |  | COc1ccc(C(CN(C)C)C2(O)CCCCC2)cc1 (configuration not stated) [VENLAFAXINE] | 63% | Non-toxic
62% |  | 57% | 0.768 µM |  | COc1ccc(C(O)CCN2CC=C(Cc3ccccc3)CC2)cc1 (racemic) |  | 
82% | 78% | 52% |  |  | OC(CCN1CC=C(Cc2ccccc2)CC1)c1cccs1 (racemic) |  | 
83% | 62% | 30% |  |  | Cc1ccc(C(O)CCN2CC=C(Cc3ccccc3)CC2)cc1 (racemic) |  | 
88% | 74% | 49% |  |  | OC(CCN1CC=C(Cc2ccccc2)CC1)c1ccc2c(c1)CCO2 (racemic) |  | 
83% | 61% | 35% |  |  | C[C@H]([C@@H](O)c1cccc(F)c1)N1CC=C(Cc2ccccc2)CC1 (racemic) |  | 
57% | 63% | 70% |  |  | C[C@@H]([C@@H](O)c1cccc(F)c1)N1CC=C(Cc2ccccc2)CC1 (racemic) |  | 
63% | 80% | 51% |  |  | COc1ccc2cc([C@H](O)[C@@H](C)N3CCC(O)(Cc4ccccc4)CC3)ccc2c1Cl (racemic) |  | 
